# Measurements from ChEMBL document CHEMBL5136969, “A niclosamide-tobramycin hybrid adjuvant potentiates cefiderocol against P. aeruginosa” (2021).
# Activity calls are given as the source filed them.
# Legend:
# Pseudomonas aeruginosa [1] = assay: Antibacterial activity against MDR clinical isolate Pseudomonas aeruginosa PA260 assessed as reduction in bacterial growth after 18 hrs by microbroth dilution method; type: functional
# Summary of the method: (§1)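 CLSI broth microdilution. Overnight cultures were adjusted in saline to 0.5 McFarland, diluted 1:50 in Mueller-Hinton broth (MHB), and inoculated at about 5 × 10^5 CFU/mL. Agents were 2-fold serially diluted in MHB, mixed 1:1 with inoculum, and held at 37 °C for 18 h. MIC was the lowest concentration with no visible turbidity, confirmed at 590 nm.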
# Pseudomonas aeruginosa [2] = assay: Potentiation of ceftolozane-induced antibiotic activity against MDR clinical isolate Pseudomonas aeruginosa PA260 assessed as MIC fold reduction at 8 ug/ml after 18 hrs by microbroth dilution method; type: functional, organism-based; conditions: dose 8.0 µg/ml
# Summary of the method: (§2)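 Adjuvant held at a fixed 8 μg/mL while the antibiotic was 2-fold serially diluted in Mueller-Hinton broth (MHB), per CLSI microbroth dilution. Overnight cultures were adjusted in saline to 0.5 McFarland, then diluted 1:50 in MHB to about 5 × 10^5 CFU/mL final, and incubated 18 h at 37 °C. MIC was the lowest concentration with no visible turbidity, confirmed at 590 nm. Fold potentiation = MIC alone / MIC with adjuvant.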
# Pseudomonas aeruginosa [3] = assay: Potentiation of sulfamethoxazole-induced antibiotic activity against Pseudomonas aeruginosa PAO1 assessed as MIC fold reduction at 8 ug/ml after 18 hrs by microbroth dilution method; type: functional; conditions: dose 8 µg/ml
# Pseudomonas aeruginosa [4] = assay: Antibacterial activity against colistin-resistant clinical isolate Pseudomonas aeruginosa PA114228 assessed as potentiation of cefiderocol antibacterial activity by measuring FIC index after 18 hrs by microbroth dilution method; type: functional
# Summary of the method: (§3)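 Checkerboard in MHB (iron-replete, not iron-depleted CAMHB). Cefiderocol was 2-fold serially diluted along one axis and the adjuvant along the other. Inoculum was 0.5 McFarland diluted 1:50, about 5 × 10^5 CFU/mL final. Incubation was 18 h at 37 °C, with turbidity read visually and confirmed at 590 nm. FIC was the MIC in combination over the MIC alone for each agent, and the FIC index was their sum. Cut-offs were ≤0.5 synergy, >0.5–4 additive, >4 antagonism.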
# Klebsiella pneumoniae = assay: Antibacterial activity against Klebsiella pneumoniae KP116381 assessed as potentiation of cefiderocol antibacterial activity by measuring FIC after 18 hrs by microbroth dilution method; type: functional
# Summary of the method: (§4)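 Checkerboard in MHB. Cefiderocol was 2-fold serially diluted along one axis and the adjuvant along the other. Inoculum was prepared from 0.5 McFarland saline suspensions diluted 1:50 in MHB, giving about 5 × 10^5 CFU/mL final. Plates ran 18 h at 37 °C, with turbidity confirmed at 590 nm. FIC = combination MIC ÷ MIC alone for each agent, and FIC index = sum of both. Interpretation: ≤0.5 synergy, >0.5–4 additive, >4 antagonism.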
# Acinetobacter baumannii [5] = assay: Antibacterial activity against Acinetobacter baumannii ATCC 17978 assessed as reduction in bacterial growth after 18 hrs by microbroth dilution method; type: functional
# Summary of the method: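 CLSI microbroth dilution in MHB. Overnight cultures were adjusted to 0.5 McFarland in saline, diluted 1:50, and inoculated at about 5 × 10^5 CFU/mL. Agents were 2-fold serially diluted and incubated 18 h at 37 °C. MIC is the lowest concentration without visible turbidity, confirmed by absorbance at 590 nm. Medium with and without cells served as controls.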
# Acinetobacter baumannii [6] = assay: Antibacterial activity against Acinetobacter baumannii ATCC 17978 assessed as reduction in bacterial growth after 18 hrs in presence of cefiderocol by microbroth dilution method; type: functional
# Summary of the method: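 Checkerboard in Mueller-Hinton broth: cefiderocol 2-fold diluted on one axis, adjuvant 2-fold on the other. Overnight cultures were adjusted to 0.5 McFarland in saline, diluted 1:50 in MHB, and inoculated at about 5 × 10^5 CFU/mL. Incubation was 18 h at 37 °C. Turbidity was read visually and confirmed at 590 nm. FIC index = FIC of antibiotic + FIC of adjuvant; ≤0.5 synergy, >4 antagonism.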
# Pseudomonas aeruginosa [7] = assay: Potentiation of pleuromutilin-induced antibiotic activity against Pseudomonas aeruginosa PAO1 assessed as MIC fold reduction at 8 ug/ml after 18 hrs by microbroth dilution method; type: functional; conditions: dose 8 µg/ml
# Acinetobacter baumannii [8] = assay: Potentiation of doxycycline-induced antibiotic activity against Acinetobacter baumannii ATCC 17978 assessed as MIC fold reduction at 8 ug/ml after 18 hrs by microbroth dilution method; type: functional; conditions: dose 8 µg/ml; summary of the method: as §2
# Escherichia coli [9] = assay: Potentiation of cefotaxime-induced antibiotic activity against Escherichia coli ATCC 25922 assessed as MIC fold reduction at 8 ug/ml after 18 hrs by microbroth dilution method; type: functional; conditions: dose 8 µg/ml
# Summary of the method: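 Initial screen in MHB using a fixed 8 μg mL−1 of adjuvant combined with each antibiotic under 2-fold dilution. Broth microdilution used about 5 × 10^5 CFU/mL at 37 °C for 18 h, with visible turbidity read and confirmed at 590 nm. Fold-potentiation = antibiotic MIC alone ÷ antibiotic MIC with adjuvant.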
# Acinetobacter baumannii [10] = assay: Potentiation of novobiocin-induced antibiotic activity against Acinetobacter baumannii ATCC 17978 assessed as MIC fold reduction at 8 ug/ml after 18 hrs by microbroth dilution method; type: functional; conditions: dose 8 µg/ml
# Pseudomonas aeruginosa [11] = assay: Antibacterial activity against MDR clinical isolate Pseudomonas aeruginosa PA262 assessed as potentiation of cefiderocol antibacterial activity by measuring FIC index after 18 hrs by microbroth dilution method; type: functional; summary of the method: as §4
# Pseudomonas aeruginosa [12] = assay: Potentiation of ceftolozane-induced antibiotic activity against MDR clinical isolate Pseudomonas aeruginosa PA264 assessed as MIC fold reduction at 8 ug/ml after 18 hrs by microbroth dilution method; type: functional, organism-based; conditions: dose 8.0 µg/ml; summary of the method: as §2
# Acinetobacter baumannii [13] = assay: Potentiation of trimethoprim-induced antibiotic activity against Acinetobacter baumannii ATCC 17978 assessed as MIC fold reduction at 8 ug/ml after 18 hrs by microbroth dilution method; type: functional; conditions: dose 8 µg/ml
# Acinetobacter baumannii [14] = assay: Potentiation of ceftazidime-induced antibiotic activity against Acinetobacter baumannii ATCC 17978 assessed as MIC fold reduction at 8 ug/ml after 18 hrs by microbroth dilution method; type: functional; conditions: dose 8 µg/ml; summary of the method: as §2
# Pseudomonas aeruginosa [15] = assay: Antibacterial activity against MDR clinical isolate Pseudomonas aeruginosa PA262 assessed as reduction in bacterial growth after 18 hrs in presence of cefiderocol by microbroth dilution method; type: functional; summary of the method: as §3
# Pseudomonas aeruginosa [16] = assay: Potentiation of moxifloxacin-induced antibiotic activity against Pseudomonas aeruginosa PAO1 assessed as reduction in microbial growth at 8 ug/ml after 18 hrs by microbroth dilution method relative to control; conditions: PAO1, 18 h, read-out: GI
# Pseudomonas aeruginosa [17] = assay: Antibacterial activity against MDR clinical isolate Pseudomonas aeruginosa PA101885 assessed as reduction in bacterial growth after 18 hrs by microbroth dilution method; type: functional; summary of the method: as §1
# Escherichia coli [18] = assay: Potentiation of minocycline-induced antibiotic activity against Escherichia coli ATCC 25922 assessed as MIC fold reduction at 8 ug/ml after 18 hrs by microbroth dilution method; type: functional; conditions: dose 8 µg/ml; summary of the method: as §2
# Pseudomonas aeruginosa [19] = assay: Antibacterial activity against colistin-resistant clinical isolate Pseudomonas aeruginosa PA91433 assessed as reduction in bacterial growth after 18 hrs in presence of cefiderocol by microbroth dilution method; type: functional; summary of the method: as §3
# Pseudomonas aeruginosa [20] = assay: Potentiation of trimethoprim-induced antibiotic activity against Pseudomonas aeruginosa PAO1 assessed as MIC fold reduction at 8 ug/ml after 18 hrs by microbroth dilution method; type: functional; conditions: dose 8 µg/ml
# Escherichia coli [21] = assay: Potentiation of piperacilin-induced antibiotic activity against Escherichia coli ATCC 25922 assessed as MIC fold reduction at 8 ug/ml after 18 hrs by microbroth dilution method; type: functional; conditions: dose 8 µg/ml
smiles,measurement,setting,value
NC[C@H]1O[C@H](O[C@H]2[C@H](OCCCCc3cn(-c4ccc(NC(=O)c5cc(Cl)ccc5O)cc4)nn3)[C@@H](O[C@H]3O[C@H](CO)[C@@H](O)[C@H](N)[C@H]3O)[C@H](N)C[C@@H]2N)[C@H](N)C[C@@H]1O,MIC,Pseudomonas aeruginosa [1],> 128 µg/mL
same,Activity,Pseudomonas aeruginosa [2],Active
same,fold change (FC),Pseudomonas aeruginosa [3],4
same,FIC,Pseudomonas aeruginosa [4],1
same,FIC,Klebsiella pneumoniae,0.5
same,MIC,Acinetobacter baumannii [5],> 128 µg/mL
same,MIC,Acinetobacter baumannii [6],16 µg/mL
same,fold change (FC),Pseudomonas aeruginosa [7],4
same,fold change (FC),Acinetobacter baumannii [8],4
same,fold change (FC),Escherichia coli [9],4
same,fold change (FC),Acinetobacter baumannii [10],4
same,FIC,Pseudomonas aeruginosa [11],0.25
same,Activity,Pseudomonas aeruginosa [12],Active
same,fold change (FC),Acinetobacter baumannii [13],4
same,fold change (FC),Acinetobacter baumannii [14],4
same,MIC,Pseudomonas aeruginosa [15],1 µg/mL
same,inhibition of growth at 8 µg/mL,Pseudomonas aeruginosa [16],100%
same,MIC,Pseudomonas aeruginosa [17],> 128 µg/mL
same,fold change (FC),Escherichia coli [18],4
same,MIC,Pseudomonas aeruginosa [19],1 µg/mL
same,fold change (FC),Pseudomonas aeruginosa [20],4
same,fold change (FC),Escherichia coli [21],4
